From publication PMC5931369 (Nature chemical biology, 2018)
Values joined by “and” are separate entries in the source; they are usually repeats but may differ in a detail not shown here. Equal entries are not always repeated. “Also recorded” adds a separate entry of the source.

Assays:
ptc>dRet^M955T flies = assay: rescue-from-lethality assay in ptc>dRet^M955T flies; format: in vivo, Drosophila; settings: drug food, 25°C; for rescue of ptc>dRet^M955T flies to adulthood (% viability): optimal dose
Method in brief: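 ptc-gal4,UAS-GFP;UAS-dRetM955T/SM5tub-gal80-TM6B flies were crossed with w−. Embryos were raised for 13 days at 25°C on semi-defined medium carrying compound added from DMSO, 0.1% final. Flies were randomised. % viability = empty pupal cases ÷ total pupal cases. The assay was repeated twice.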

765>dRet^M955T flies = assay: wing venation assay; format: in vivo, Drosophila
Method in brief: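 UAS-dRetM955T;765-gal4/SM5tub-gal80-TM6B flies were crossed with w– or Lk6−/+ to give 765>dRetM955T or 765>dRetM955T,Lk6−/+ progeny. Progeny were reared for 13 days at 25°C on medium with or without compound (0.1% final DMSO). Adult wings were scored blind for abnormal venation. The assay was repeated twice.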

[1] = test system: dRet^M955T-expressing wing cells; assay: in vivo cell migration assay in developing wing discs; parameters: species or system Drosophila; settings: for EMT and migration/invasion of dRet^M955T-expressing wing cells: ptc>dRet^M955T wing discs; for effect of reduced Lk6 on suppression of ptc>dRet^M955T cell migration: ptc>dRet^M955T,Lk6^−/+ wing discs, 1 400 µM, 4 200 µM, 9 100 µM, 10 100 µM
Method in brief: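 Third-instar larvae were dissected to collect developing wing discs. Discs were fixed in 4% paraformaldehyde in PBS and whole-mounted. GFP-labelled dRetM955T-expressing cells were examined by confocal microscopy. Phospho-Src was immunostained with rabbit anti-Src(pY418).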

[2] = test system: ptc>dRet^M955T flies with or without kinase heterozygous mutations; format: in vivo, Drosophila; settings: 23°C
non-oncogenic w^− flies = assay: whole body toxicity in control, non-transformed flies; format: in vivo, Drosophila; settings: fed to control
TT human MTC cells [3] = assay: soft agar colony formation assay; format: cell-based; settings: three weeks, compared with sorafenib and 4
Method in brief: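 TT cells were cultured in 0.3% agar with or without test compound for three weeks. Colony formation efficiency = number of growing colonies ÷ cells seeded. The assay was repeated twice.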

BRAF = BRAF (Homo sapiens, UniProt P15056); assay: Kd measurement; format: binding; settings: cell-free in vitro
Method in brief: (§1)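 Competition binding assay: kinases expressed on phage and captured on beads through immobilised active-site-directed ligands. Test compound is premixed with kinase and scored for its ability to compete for the immobilised ligand. An 11-point series, 30,000 to 0.5 nM in 3-fold dilutions, is used for each compound–kinase pair. Kd is fitted by the Hill equation with slope fixed at -1 and averaged over two replicates.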

MKNK1 = MKNK1 (Homo sapiens, UniProt Q9BUB5); assay: Kd measurement; format: binding
Method in brief: as §1

RET = RET (Homo sapiens, UniProt P07949); assay: Kd measurement; format: binding
Method in brief: as §1

TT cells = assay: TT cell xenograft assay in nude mice; format: in vivo, mouse
Method in brief: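 Forty female nude mice (6 weeks) received subcutaneous TT cells. At ~120 mm3 tumour volume they were randomised into four arms. Each arm was dosed orally five days per week with vehicle or 10 mg/kg/day compound. Vehicle: Cremophor EL/ethanol (1:1) diluted 4-fold with water.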

[4] = pharmacokinetics assay in mice; format: in vivo, mouse
Method in brief: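 Male ICR mice (6 weeks) received a single oral dose of 20 mg/kg. Plasma drug concentrations were measured at 0.25, 0.5, 1, 2, 4, 8, 10 and 24 h after dosing.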

toleration assay = format: in vivo, mouse
Method in brief: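 Five female athymic nude mice (6 weeks) received escalating oral doses from 0.1 mg/kg/day up to 160 mg/kg/day.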

[5] = test system: BRAF in HCT-116 and LOVO cells; assay: RAF transactivation assay in human cancer cell lines; format: cell-based; settings: two cancer cell lines (HCT-116, LOVO), 1 hour
Method in brief: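 HCT-116 cells are kept in DMEM and LOVO cells in DMEM/F12, each with 10% FBS, 2 mM glutamine and antibiotics. Cells are seeded, then treated with test compound for 1 hour after 24 hours. Lysates are BCA-normalised, run on 4–15% gradient SDS-PAGE and immunoblotted for pMEK, pERK1/2 and total MEK.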

MZ-CRC-1 human MTC cells = assay: signaling pathway activity analysis; format: cell-based; settings: MZ-CRC-1 cells, 1 µM, 1 hour
Method in brief: (§2)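 MZ-CRC-1 or TT medullary thyroid carcinoma cells were exposed for 1 hour to vehicle (0.1% DMSO) or 1 µM test compound. Cells were harvested and immunoblotted for pMEK, total MEK, pERK1/2, total ERK1/2 and pS6.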

TT human MTC cells [6] = assay: signaling pathway activity analysis; format: cell-based; settings: 1 µM, 1 hour
Method in brief: as §2

[7] = higher doses that rescued ptc>dRet^M955T viability
[8] = low dose, 10 µM final food concentration, 765>dRet^M955T larvae

Sequence of BRAF (P15056 whole entry): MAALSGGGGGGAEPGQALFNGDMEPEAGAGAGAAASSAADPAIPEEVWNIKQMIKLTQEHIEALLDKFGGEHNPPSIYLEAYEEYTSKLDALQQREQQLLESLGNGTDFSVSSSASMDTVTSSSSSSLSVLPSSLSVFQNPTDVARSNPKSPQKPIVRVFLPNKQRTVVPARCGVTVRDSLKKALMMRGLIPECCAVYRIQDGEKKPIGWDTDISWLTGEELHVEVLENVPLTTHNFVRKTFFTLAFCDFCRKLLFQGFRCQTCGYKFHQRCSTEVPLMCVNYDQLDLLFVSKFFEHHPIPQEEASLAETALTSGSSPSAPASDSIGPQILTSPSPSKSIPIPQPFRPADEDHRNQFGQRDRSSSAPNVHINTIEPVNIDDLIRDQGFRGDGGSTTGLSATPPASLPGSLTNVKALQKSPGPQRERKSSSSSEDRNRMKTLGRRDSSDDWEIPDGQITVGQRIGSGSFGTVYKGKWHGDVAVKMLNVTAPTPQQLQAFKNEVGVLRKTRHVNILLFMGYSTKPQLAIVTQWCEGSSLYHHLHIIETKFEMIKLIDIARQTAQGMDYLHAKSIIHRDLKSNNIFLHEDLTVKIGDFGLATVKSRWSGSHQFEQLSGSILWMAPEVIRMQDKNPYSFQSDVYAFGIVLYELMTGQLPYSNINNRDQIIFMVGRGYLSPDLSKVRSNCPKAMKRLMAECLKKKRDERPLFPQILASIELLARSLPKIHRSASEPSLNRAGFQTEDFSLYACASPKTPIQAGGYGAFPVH
Sequence of MKNK1 (Q9BUB5 whole entry): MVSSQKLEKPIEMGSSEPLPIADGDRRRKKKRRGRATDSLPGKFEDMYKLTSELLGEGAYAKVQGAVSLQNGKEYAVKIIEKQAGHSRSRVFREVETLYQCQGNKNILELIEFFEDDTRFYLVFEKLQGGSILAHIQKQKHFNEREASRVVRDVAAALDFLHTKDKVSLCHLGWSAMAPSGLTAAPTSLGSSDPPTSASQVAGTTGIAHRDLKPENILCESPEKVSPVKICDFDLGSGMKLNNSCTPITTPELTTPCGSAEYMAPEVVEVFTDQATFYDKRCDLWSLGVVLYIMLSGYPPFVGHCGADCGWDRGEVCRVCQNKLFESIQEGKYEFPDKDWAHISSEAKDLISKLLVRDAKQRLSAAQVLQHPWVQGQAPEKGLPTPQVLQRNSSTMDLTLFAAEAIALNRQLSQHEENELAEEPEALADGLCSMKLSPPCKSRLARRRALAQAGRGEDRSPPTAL
Sequence of RET (P07949 29-1114): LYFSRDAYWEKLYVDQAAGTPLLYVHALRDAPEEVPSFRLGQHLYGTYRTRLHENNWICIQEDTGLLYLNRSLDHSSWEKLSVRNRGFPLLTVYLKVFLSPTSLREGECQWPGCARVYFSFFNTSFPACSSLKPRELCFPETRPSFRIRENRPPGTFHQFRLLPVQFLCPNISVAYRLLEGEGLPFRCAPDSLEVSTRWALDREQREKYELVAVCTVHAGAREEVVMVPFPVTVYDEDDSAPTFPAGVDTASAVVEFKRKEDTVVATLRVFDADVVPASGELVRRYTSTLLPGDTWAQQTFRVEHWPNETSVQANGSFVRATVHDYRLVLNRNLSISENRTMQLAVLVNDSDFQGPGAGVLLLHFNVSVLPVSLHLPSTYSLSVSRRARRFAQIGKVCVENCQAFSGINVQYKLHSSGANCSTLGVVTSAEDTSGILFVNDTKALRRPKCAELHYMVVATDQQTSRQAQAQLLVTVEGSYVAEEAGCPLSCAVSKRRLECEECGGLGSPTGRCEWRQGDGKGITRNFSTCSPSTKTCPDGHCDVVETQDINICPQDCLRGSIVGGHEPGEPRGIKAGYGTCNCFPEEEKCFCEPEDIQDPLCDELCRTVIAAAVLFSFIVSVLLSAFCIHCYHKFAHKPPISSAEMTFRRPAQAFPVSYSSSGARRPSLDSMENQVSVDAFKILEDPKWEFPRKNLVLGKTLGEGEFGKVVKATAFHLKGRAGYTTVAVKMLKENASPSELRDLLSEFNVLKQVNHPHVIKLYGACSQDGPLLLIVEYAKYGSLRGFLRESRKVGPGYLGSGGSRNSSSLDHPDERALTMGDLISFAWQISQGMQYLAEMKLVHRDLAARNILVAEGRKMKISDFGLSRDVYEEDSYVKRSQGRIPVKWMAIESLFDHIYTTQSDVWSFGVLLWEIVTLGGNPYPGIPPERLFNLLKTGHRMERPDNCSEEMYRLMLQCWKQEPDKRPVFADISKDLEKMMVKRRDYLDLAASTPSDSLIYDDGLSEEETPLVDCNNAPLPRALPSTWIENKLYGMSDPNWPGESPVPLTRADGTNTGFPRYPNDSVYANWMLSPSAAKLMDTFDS

Compound: CNC(=O)c1cc(Oc2ccc(NC(=O)Nc3cccc(C(F)(F)F)c3)cc2)ccn1 [LS1-11-2, N-methyl-4-(4-(3-(3-(trifluoromethyl)phenyl)ureido)phenoxy)picolinamide]
- rescue of ptc>dRet^M955T viability, in words (ptc>dRet^M955T flies): reduced survival

Compound: CNC(=O)c1cc(Oc2ccc(NC(=O)Nc3cc(C(F)(F)F)ccc3F)cc2)ccn1 [compound 4, 4-(4-(3-(2-fluoro-5-(trifluoromethyl)phenyl)ureido)phenoxy)-N-methylpicolinamide]
- ectopic wing venation (765>dRet^M955T flies; [7]): did not promote ectopic wing venation
- ectopic wing venation (765>dRet^M955T flies; [8]): stimulated significant excess wing vein material
- rescue of ptc>dRet^M955T viability, in words (ptc>dRet^M955T flies; listed as LS1-15): more effective than sorafenib
- EMT and migration/invasion of dRet^M955T-expressing wing cells [1]: as effective as sorafenib in suppressing EMT and invasion
- effect of reduced Lk6 on suppression of ptc>dRet^M955T cell migration [1]: reversed suppression
- viability of ptc>dRet^M955T flies ([2]; kinase-proficient control flies): ~ 50% and 50%
- survival to adulthood of ptc>dRet^M955T,Lk6^−/+ flies ([2]; one functional allele of Lk6 removed): 0%
- viability of ptc>dRet^M955T,phl^−/+ flies ([2]; phl (RAF ortholog) heterozygous): 96%

Compound: CNC(=O)c1cc(Oc2ccc(NC(=O)Nc3cc(C(F)(F)F)ccc3F)c(F)c2)ccn1 [compound 5, 4-(3-fluoro-4-(3-(2-fluoro-5-(trifluoromethyl)phenyl)ureido)phenoxy)-N-methylpicolinamide]
- rescue of ptc>dRet^M955T viability, in words (ptc>dRet^M955T flies): more effective than sorafenib
- EMT and migration/invasion of dRet^M955T-expressing wing cells [1]: as effective as sorafenib in suppressing EMT and invasion

Compound: CNC(=O)c1cc(Oc2ccc(NC(=O)c3ccc(Cl)c(C(F)(F)F)c3)cc2)ccn1 [compound 6, 4-(4-(4-chloro-3-(trifluoromethyl)benzamido)phenoxy)-N-methylpicolinamide]
- whole body toxicity (non-oncogenic w^− flies): toxic
- EMT and migration/invasion of dRet^M955T-expressing wing cells [1]: enhanced cell migration

Compound: CNC(=O)c1cc(Oc2ccc(NC(=O)Nc3cc(C(F)F)ccc3F)cc2)ccn1 [compound 7, 4-(4-(3-(5-(difluoromethyl)-2-fluorophenyl)ureido)phenoxy)-N-methylpicolinamide]
- rescue of ptc>dRet^M955T viability, in words (ptc>dRet^M955T flies): reduced rescue
- rescue of ptc>dRet^M955T viability, in words (ptc>dRet^M955T flies; listed as APS4-54): poor whole animal activity

Compound: CNC(=O)c1cc(Oc2ccc(NC(=O)Nc3cc(C)ccc3F)cc2)ccn1 [compound 8, 4-(4-(3-(2-fluoro-5-methylphenyl)ureido)phenoxy)-N-methylpicolinamide]
- rescue of ptc>dRet^M955T viability, in words (ptc>dRet^M955T flies): reduced rescue
- rescue of ptc>dRet^M955T viability, in words (ptc>dRet^M955T flies; listed as APS4-35-1): poor whole animal activity

Compound: CNC(=O)c1cc(Oc2ccc(NC(=O)Nc3cc(C(F)(F)C(F)(F)F)ccc3F)cc2)ccn1 [compound 9, 4-(4-(3-(2-fluoro-5-(perfluoroethyl)phenyl)ureido)phenoxy)-N-methylpicolinamide]
- ectopic wing venation (765>dRet^M955T flies; at any dose): failed to promote ectopic wing venation
- colony formation of TT cells in soft agar (TT human MTC cells [3]): strongly suppressed
- BRAF binding compared to sorafenib and 4 (BRAF): reduced BRAF binding
- rescue of ptc>dRet^M955T viability, in words (ptc>dRet^M955T flies): strongly improved
- in vitro MKNK1 binding relative to sorafenib (MKNK1): significantly reduced
- effect of reduced Lk6 on suppression of ptc>dRet^M955T cell migration [1]: not affected

Compound: CNC(=O)c1cc(Oc2ccc(NC(=O)Nc3cc(C(F)(C(F)(F)F)C(F)(F)F)ccc3F)cc2)ccn1 [compound 10, 4-(4-(3-(2-fluoro-5-(perfluoropropan-2-yl)phenyl)ureido)phenoxy)-N-methylpicolinamide]
- ectopic wing venation (765>dRet^M955T flies; at any dose): failed to promote ectopic wing venation
- RET binding relative to sorafenib (RET): weaker RET binding
- partial or complete responses, share of dosed mice (TT cells; 10 mg/kg/day p.o. five days per week, day 30, female nude mice): 75%
- growth of established TT tumors (TT cells; 10 mg/kg/day p.o. five days per week, subcutaneous xenograft, nude mice): far more potently than sorafenib or cabozantinib
- body weight of dosed mice (TT cells; 10 mg/kg/day p.o., after 30 days): no effect; also recorded: did not affect body weight
- colony formation of TT cells in soft agar (TT human MTC cells [3]): strongly suppressed
- BRAF binding compared to sorafenib and 4 (BRAF): reduced BRAF binding
- rescue of ptc>dRet^M955T viability, in words (ptc>dRet^M955T flies): strongly improved
- rescue of ptc>dRet^M955T flies to adulthood (% viability) (ptc>dRet^M955T flies): 84%
- treatment-related clinical signs following dosing ([4]; 20 mg/kg orally, male ICR mice): No treatment-related clinical signs were observed
- concentration in blood plasma ([4]; 20 mg/kg p.o., male ICR mice): approximately 10 µM
- half-life ([4]; male, ICR, mouse, plasma, po, 20 mg/kg): 5.6 h
- in vitro MKNK1 binding relative to sorafenib (MKNK1): only a small decrease
- signs of clinical distress (weight loss, discharges, morbidity) (toleration assay; female athymic nude mice, oral dose escalated from 0.1 up to 160 mg/kg/day): no such signs were observed
- toxic effects after oral dosing (toleration assay; single oral dose of 160 mg/kg): did not cause detectable toxic effects
- drug concentration required to transactivate BRAF relative to sorafenib [5]: ~ 30 fold
- effect of reduced Lk6 on suppression of ptc>dRet^M955T cell migration [1]: not affected
- RAS pathway signaling (MZ-CRC-1 human MTC cells): strongly inhibited
- RAS pathway signaling (TT human MTC cells [6]): strongly inhibited

Compound: CNC(=O)c1cc(Oc2ccc(NC(=O)Nc3ccc(Cl)c(C(F)(F)F)c3)c(F)c2)ccn1 [regorafenib, 4-(4-(3-(4-chloro-3-(trifluoromethyl)phenyl)ureido)-3-fluorophenoxy)-N-methylpicolinamide, reference compound]
- rescue of ptc>dRet^M955T viability, in words (ptc>dRet^M955T flies): only moderate

Compound: CC(=O)Nc1cccc(-n2c(=O)n(C3CC3)c(=O)c3c(Nc4ccc(I)cc4F)n(C)c(=O)c(C)c32)c1 [trametinib, reference compound]
- ectopic wing venation (765>dRet^M955T flies; 1 µM, 765>dRet^M955T adults): strongly suppressed ectopic venation
- wing defects (enhanced wing venation, poor wing structure) (765>dRet^M955T flies; 765>dRet^M955T,Lk6^−/+ flies): suppressed
- rescue of ptc>dRet^M955T viability, in words (ptc>dRet^M955T flies): only moderate

Compound: N-methyl-4-(4-(3-(3-(trifluoromethyl)phenyl)ureido)phenoxy)picolinamide [sorafenib, reference compound]
- ectopic wing venation (765>dRet^M955T flies; [7]): did not promote ectopic wing venation
- ectopic wing venation (765>dRet^M955T flies; [8]): stimulated significant excess wing vein material
- rescue of ptc>dRet^M955T viability, in words (ptc>dRet^M955T flies): only moderate
- rescue of ptc>dRet^M955T flies to adulthood (% viability) (ptc>dRet^M955T flies): ~ 5% and 5%
- EMT and migration/invasion of dRet^M955T-expressing wing cells [1]: suppressed both EMT and migration
- effect of reduced Lk6 on suppression of ptc>dRet^M955T cell migration [1]: reversed suppression
